Activity calls are given as the source filed them. No cut-off for these calls is given here.
Assays:
HCT-116 [1] = assay: Induction of apoptosis in Bax-/- human HCT116 cells assessed as increase in cleaved PARP level at 4 to 16 uM by Western blot method; format: functional, cell-based
How it was run: (§1)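 Lysates were made in SDS buffer (2% SDS, 50 mM Tris-HCl pH 6.8) and quantified by BCA. Equal protein was run on 10% SDS-PAGE and transferred to PVDF. Membranes were blocked in 5% milk, probed overnight at 4 °C for cleaved PARP (1:1000) with GAPDH (1:5000), and detected with HRP secondary antibody and ECL.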

HCT-116 [2] = assay: Cytotoxicity in human HCT116 cells assessed as reduction in cell viability pre-treated with 7.5 mM L-NAC followed by 16 to 32 uM compound addition and further incubated for 24 hrs by CCK8 assay; format: functional, cell-based
How it was run: (§2)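 HCT116 cells were pretreated with H2O, 7.5 mM L-NAC or 7.5 mM GSH, then exposed to 4, 16 or 32 µM for 24 h. Viability was read by CCK-8, with 1 h reagent incubation at 37 °C and absorbance at 450 nm. n=3.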

HCT-116 [3] = assay: Cytotoxicity in human HCT116 cells assessed as reduction in cell viability pre-treated with 7.5 mM GSH followed by 16 to 32 uM compound addition and further incubated for 24 hrs by CCK8 assay; format: functional, cell-based; how it was run: as §2
HCT-116 [4] = assay: Induction of apoptosis in p53-/- human HCT116 cells assessed as early apoptotic cells level at 4 uM incubated for 48 hrs by Annexin V-FITC/PI staining based cytometry (reference value: 2.9%); format: functional
How it was run: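 Cells were plated at 5×10^5 per well and treated once 80% confluent. After trypsinisation and two washes in ice-cold PBS (pH 7.4), cells were stained with Annexin V-FITC and PI for 15 min at room temperature in the dark. Analysis was by flow cytometry. The legend gives vehicle or 4 µM for the p53-/- and Bax-/- lines.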

HCT-116 [5] = assay: Induction of apoptosis in human HCT116 cells assessed as subG1 phase cells level at 2 uM incubated for 24 hrs by […]PI staining based cytometry (reference value: 1%); format: functional
How it was run: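 Cells were treated for 24 h, then fixed in 75% ethanol at -20 °C overnight. RNA was digested with 0.2 mg/mL RNase A for 30 min at 37 °C. Cells were stained with 50 µg/mL PI for 30 min in the dark, and DNA content was read by flow cytometry.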

HCT-116 [6] = assay: Induction of apoptosis in human HCT116 cells assessed as early apoptotic cells level at 4 uM incubated for 24 hrs by Annexin V-FITC/PI staining based cytometry (reference value: 1.3%); format: functional
HCT-116 [7] = assay: Induction of apoptosis in human HCT116 cells assessed as late apoptotic cells level at 4 uM incubated for 24 hrs by Annexin V-FITC/PI staining based cytometry (reference value: 0.5%); format: functional
HCT-116 [8] = assay: Inhibition of colony formation of p53-/- human HCT116 cells at 4 to 16 uM incubated for 24 hrs by crystal violet staining based photography; format: functional, cell-based
How it was run: (§3)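 Cells (HCT116, RKO, HCT116 p53-/-, HCT116 Bax-/-) seeded at 300 per well in 12-well plates for 48 h, then treated 24 h. Drug medium replaced with fresh medium; about 10 days later colonies stained 15 min with crystal violet, photographed and counted. Run in triplicate.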

HCT-116 [9] = assay: Induction of apoptosis in Bax-/- human HCT116 cells assessed as viable cells level pre-incubated with 20 uM pan-caspase inhibitor Z-VAD-FMK for 5 hrs followed by compound addition and further incubated for 48 hrs by Annexin V-FITC/PI staining based cytometry (reference value: 92.9%); format: functional
HCT-116 [10] = assay: Inhibition of colony formation of human HCT116 cells incubated for 24 hrs and measured after 10 days post dose in fresh medium by crystal violet staining based photography; format: functional, cell-based; how it was run: as §3
HCT-116 [11] = assay: Induction of apoptosis in human HCT116 cells assessed as viable cells level at 2 uM incubated for 24 hrs by Annexin V-FITC/PI staining based cytometry (reference value: 96.6%); format: functional
HCT-116 [12] = assay: Induction of apoptosis in human HCT116 cells assessed as necrotic cells level at 4 uM incubated for 24 hrs by Annexin V-FITC/PI staining based cytometry (reference value: 1.6%); format: functional
HCT-116 [13] = assay: Induction of apoptosis in human HCT116 cells assessed as increase in cleaved PARP level at 4 to 8 uM incubated for 24 hrs by Western blot method; format: functional, cell-based; how it was run: as §1
HCT-116 [14] = assay: Cytotoxicity against human HCT116 cells assessed as reduction in cell viability incubated for 24 hrs by MTT assay; format: functional, cell-based; settings: HCT-116, 24 h
How it was run: (§4)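 Cells were kept in McCoy's 5A with 10% fetal bovine serum, streptomycin and 100 units·mL⁻¹ penicillin at 37 °C under 5% CO₂/95% air. Viability was read by MTT optical density. IC50 is the concentration that lowers optical density by 50% relative to untreated cells. Values are means with SD of at least three independent determinations.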

HCT-116 [15] = assay: Induction of apoptosis in human HCT116 cells assessed as late apoptotic cells level incubated for 48 hrs by Annexin V-FITC/PI staining based cytometry (reference value: 0.0%); format: functional
HCT-116 [16] = assay: Cytotoxicity against human HCT116 cells assessed as reduction in cell viability incubated for 24 hrs by CCK8 assay; format: functional, cell-based
How it was run: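 Cells were seeded at 3×10^4 per well, grown 24 h, then exposed to increasing concentrations for 24 h. CCK-8 reagent was added for 1 h at 37 °C and absorbance was read at 450 nm. Cells were kept in McCoy's 5A with 10% FBS, and n=3.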

HCT-116 [17] = assay: Inhibition of colony formation of human HCT116 cells pre-treated with 7.5 mM L-NAC for 2 hrs followed by 16 to 32 uM compound addition and further incubated for 24 hrs and measured after 10 days post dose in fresh medium by crystal violet staining based photography; format: functional, cell-based
How it was run: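 HCT116 seeded at about 300 per well in 12-well plates and grown 2 h. Pre-treated 2 h with H2O, 7.5 mM L-NAC or GSH, then exposed to compound for 24 h. Colonies grown 10 days in fresh medium, stained with crystal violet and counted. Triplicate wells.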

HCT-116 [18] = assay: Induction of apoptosis in human HCT116 cells assessed as increase in cleaved PARP level incubated for 48 hrs by Western blot method; format: functional, cell-based; how it was run: as §1
HCT-8 = assay: Cytotoxicity against human HCT8 cells assessed as reduction in cell viability incubated for 24 hrs by MTT assay; format: functional, cell-based; settings: HCT-8, 24 h; how it was run: as §4
HCT-116 [19] = assay: […] of ROS generation in human HCT116 cells pre-treated with 7.5 mM GSH for […] followed by 8 uM compound addition and further incubated for 24 hrs by H2DCFDA dye based flow cytometry; format: functional, cell-based
How it was run: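 HCT116 cells pre-treated 5 h with H2O, 7.5 mM L-NAC or 7.5 mM GSH, then exposed to compound for 24 h. Cells collected, washed twice in PBS, and resuspended in serum-free McCoy's 5A with 10 nM H2DCFDA for 20 min at 37 °C in the dark. After two PBS washes, relative ROS measured by flow cytometry.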

HCT-116 [20] = assay: Induction of apoptosis in p53-/- human HCT116 cells assessed as increase in cleaved PARP level at 4 to 16 uM by Western blot method; format: functional, cell-based; how it was run: as §1
HCT-116 [21] = assay: Inhibition of colony formation of Bax-/- human HCT116 cells at 4 to 16 uM incubated for 24 hrs by crystal violet staining based photography; format: functional, cell-based; how it was run: as §3

Q: Which results are given for `CCN(CC)CCCNC(=O)c1cn(CCCc2ccccc2)c2cc(Cl)ccc2c1=O.Cl`?
A: Activity (HCT-116 [1]): Active; Activity (HCT-116 [2]): inactive; Activity (HCT-116 [3]): inactive; Activity (HCT-116 [4]): 24.8%; Activity (HCT-116 [5]): 6.5%; Activity (HCT-116 [6]): 38.2%; Activity (HCT-116 [7]): 4.8%; inhibition (HCT-116 [8]): Active; Activity (HCT-116 [9]): 87.7%; inhibition (HCT-116 [10]): Dose-dependent effect; Activity (HCT-116 [11]): 79.3%; Activity (HCT-116 [12]): 4.3%; Activity (HCT-116 [13]): Active; IC50 (HCT-116 [14]): 5.79 µM; Activity (HCT-116 [15]): 3.2%; growth inhibition (GI) (HCT-116 [16]): Dose-dependent effect; IC50 (HCT-116 [16]; HCT-116, 24 h): 5.79 µM; inhibition (HCT-116 [17]): inactive; Activity (HCT-116 [18]): Active; IC50 (HCT-8): 6.82 µM; inhibition (HCT-116 [19]): inactive; Activity (HCT-116 [20]): Active; inhibition (HCT-116 [21]): Active
